KCNK9 inh: human KCNK9 channel inhibition; Q9NPC2; HEK293 KCNK9, FluxOR thallium flux fluorescence; hits give low values; B-score at 10 µM; 310,000 compounds, 1.2% hits; AID 488922;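 active = ratio B-score over 3 SD below the library mean, with starting fluorescence within 5 SD of its mean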;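 also: negative B-score means less thallium flux so channel inhibition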
KCC2 mod: modulates chloride dependent transport by human KCC2 | Q9H2X9 | KCC2 cells, thallium flux FluoZin-2 fluorescence | B-score of Tl+ flux slope (higher = more flux/activation; lower = inhibition) at 10 µM | 190,000 compounds, 2.2% hits | AID 1456;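 active = thallium flux slope and its plate-corrected score both differing from the plate sample mean at a set confidence after two filtering rounds, in either direction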;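 also: slope of fluorescence scaled to starting intensity during 10 to 20 s after thallium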
hERG rescue: compounds protecting human hERG from proarrhythmic drug block. CHO-hERG, FluxOR thallium flux, dofetilide IC70 present. activation (rescue from dofetilide block), less the hit threshold, % at 10 µM. 310,000 compounds, 0.51% hits. AID 1511;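 active = activation above the mean of controls blocked by dofetilide plus 5 SD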;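 also: thallium influx through hERG after potassium depolarization seen as dye fluorescence rise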
KCNK3 block: human KCNK3 channel inhibition, primary screen. O14649. CHO-KCNK3 thallium flux, FluxOR fluorescence; hits give low values. B-score at 10 µM. 340,000 compounds, 0.84% hits;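 active = B-score under library mean minus 4 SD, starting fluorescence ratio at most library mean plus 5 SD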;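 also: more negative B-score means stronger inhibition of thallium flux through KCNK3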
KCNQ1 pot: human KCNQ1 channel potentiation or activation; B-score at 10 µM; CHO-K1 KCNQ1, thallium flux FluxOR fluorescence; hits give high values; 310,000 compounds, 0.35% hits; AID 2648; P51787;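 active = fluorescence ratio B-score, a plate-corrected score, at least three library SD, with initial intensity B-score within 5 SD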
Target sequence (P51787 whole entry, looked up): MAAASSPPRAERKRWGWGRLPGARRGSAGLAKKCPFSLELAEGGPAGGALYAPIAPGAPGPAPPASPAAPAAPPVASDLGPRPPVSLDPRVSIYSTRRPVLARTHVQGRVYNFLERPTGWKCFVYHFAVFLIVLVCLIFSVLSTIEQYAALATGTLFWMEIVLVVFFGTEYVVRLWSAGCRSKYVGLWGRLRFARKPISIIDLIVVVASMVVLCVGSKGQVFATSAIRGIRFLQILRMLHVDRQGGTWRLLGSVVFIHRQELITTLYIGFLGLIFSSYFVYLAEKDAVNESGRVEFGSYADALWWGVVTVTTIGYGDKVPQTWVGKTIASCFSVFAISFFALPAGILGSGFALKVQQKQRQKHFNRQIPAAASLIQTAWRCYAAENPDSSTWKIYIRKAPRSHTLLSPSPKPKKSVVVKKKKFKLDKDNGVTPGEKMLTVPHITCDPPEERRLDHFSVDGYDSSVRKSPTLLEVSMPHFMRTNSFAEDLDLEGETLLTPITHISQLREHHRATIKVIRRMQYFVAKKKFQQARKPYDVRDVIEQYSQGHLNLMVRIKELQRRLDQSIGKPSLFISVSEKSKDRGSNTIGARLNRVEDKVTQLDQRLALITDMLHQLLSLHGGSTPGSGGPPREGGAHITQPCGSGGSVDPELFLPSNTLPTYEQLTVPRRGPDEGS
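Test system: CHO-K1 cells stably expressing KCNQ1 / Medium: assay buffer / Also added: depolarizing K+/Tl+ stimulus, K2SO4 and Tl2SO4 each 12.5 mM in 5x stock / Incubation: 90 min dye loading and 20 min compound exposure, both at room temperature / Signal: thallium influx via FluxOR fluorescence, kinetic imaging / Evaluation: B score of baseline-normalized fluorescence ratio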
KCNQ1 block: inhibitors of human KCNQ1 potassium channel | P51787 | CHO-K1 KCNQ1, FluxOR thallium flux fluorescence; hits give high values | B-score at 10 µM | 310,000 compounds, 1.3% hits | AID 2642;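 active = compounds whose thallium flux B-score, printed positive for inhibition, exceeds three library SD while starting fluorescence stays within three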;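 also: channel opened by potassium depolarization with thallium stimulus after 20 min compound exposure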
KCNK9 inh conf: confirmation of human KCNK9 potassium channel inhibitors | inhibition, % at 10 µM | shares compounds with KCNK9 inh | HEK293 KCNK9 cells, FluxOR thallium flux fluorescence | 4,900 compounds, 43% hits;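 active = thallium signal inhibited by more than 5 SD of the compound-free buffer control wells, on both duplicate plates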
Kir21 sel: selectivity of KCNK9 modulators against mouse Kir2.1; shares compounds with KCNK9 inh; Kir2.1 cells, FluxOR thallium flux fluorescence; inhibition, % at 10 µM; 4,900 compounds, 4% hits; AID 492993;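 active = thallium signal drop more than 5 SD beyond the mean of the no-compound control wells, seen in both duplicate plates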;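 also: signal is fluorescence rise after thallium addition divided by baseline fluorescence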
KCNK9 uninduced: non-induced cell nonspecific activity of KCNK9 modulators; non-induced KCNK9-HEK293, FluxOR thallium flux; 4,900 compounds, 40% hits; inhibition, % at 10 µM; AID 492997; shares compounds with KCNK9 inh;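 active = thallium signal drop beyond 5 SD of the untreated control mean, on both duplicate plates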
Large screens that a line does not name were inactive (follow-up assays come after a bar, where shown); ! = not active in a repeat. In the library only some 4.1% were active in any assay of this set; here they are far more common.

COc1ccc(CN(CC(=O)NCC2CCCO2)C(=O)CCC(=O)Nc2nccs2)cc1 (stereo not drawn)	none (no result: KCC2 mod)
CN(c1ccccc1)S(=O)(=O)c1cccc(C(=O)NCCCN2CCCC2=O)c1	none (no result: KCC2 mod)
c1ccc(C(c2nnnn2Cc2ccco2)N2CCN(c3nc4ccccc4s3)CC2)cc1 (stereo not drawn)	KCNK9 inh -8.2 | KCNK9 inh conf 42% | Kir21 sel inactive | KCNK9 uninduced 28%
Cc1cc(C)n(Cc2cccc(C(=O)N/N=C/c3ccncc3)c2)n1	none (no result: KCC2 mod)
Cc1c(Br)c([N+](=O)[O-])nn1CCCC(=O)N1CCN(c2ccccc2)CC1	none
COc1ccc(CCn2c(C)cc(C(=O)CN3C(=O)C(=O)N(Cc4ccco4)C3=O)c2C)cc1	none (no result: KCNK9 inh, KCC2 mod, hERG rescue, KCNQ1 pot, KCNQ1 block)
CCOC(=O)c1sc(CS(=O)(=O)c2ccc(Cl)cc2)nc1C	none
CC1CN(C(=O)N2c3ccccc3Sc3ccccc32)C(C)CC1=O (stereo not drawn)	KCNK9 inh -8.1, hERG rescue 5.3 | KCNK9 inh conf 30% | Kir21 sel inactive | KCNK9 uninduced 29%
Cc1ccc(C)c(N2CCN(CCCNC(=O)CCC(=O)N3CCOc4ccc(Cl)cc43)CC2)c1	none (no result: KCC2 mod, KCNK3 block)
O=C(c1ccccc1)C(O)c1ccccc1 (stereo not drawn)	none (no result: KCNK9 inh, KCC2 mod, hERG rescue, KCNQ1 pot, KCNQ1 block)
Cc1ccc(OCCCC(=O)NNC(=O)c2ccccn2)cc1	none (no result: KCNK9 inh, KCC2 mod, hERG rescue, KCNQ1 pot, KCNQ1 block)
CC(NCc1cc(Br)ccc1OCC(N)=O)C12CC3CC(CC(C3)C1)C2 (stereo not drawn)	none (no result: KCC2 mod)
CCCCn1c(N)c(N(CCC(C)C)C(=O)C2CC(=O)N(CCc3ccc(OC)c(OC)c3)C2)c(=O)[nH]c1=O (stereo not drawn)	none (no result: KCC2 mod)
O=C(OCCCOC(=O)c1ccccc1O)c1ccccc1O	none (no result: KCC2 mod, KCNK3 block)
COc1cccc(Nc2nc(N)nc(-c3oc4ccccc4c3C)n2)c1	KCNK9 inh -10.2 | KCNK9 inh conf 37.5% | Kir21 sel inactive | KCNK9 uninduced inactive
Cc1ccc(C2CC2c2n[nH]c(=S)n2-c2ccc(C)cc2)cc1 (stereo not drawn)	KCC2 mod 21 | KCNK9 inh conf inactive | Kir21 sel inactive | KCNK9 uninduced inactive
CCCCn1nnc(NC(=O)c2ccc(-c3cccc(Cl)c3)o2)n1	none
CCCCCCCCCCCCCCCCn1cc[n+](C)c1	KCNK9 inh -12.5!, KCNK3 block -12.3!, KCNQ1 block 10! | KCNK9 inh conf 61.5% | Kir21 sel 43.5% | KCNK9 uninduced 25.5%
C/C(=N\NC(=O)Cc1ccccc1)c1ccc(Cl)s1	none (no result: KCC2 mod)
CNC(=S)Nc1cccc(C(C)=O)c1	none
Cc1cc(C)n(CCNC(=O)c2ccc3c(c2)OCO3)n1	none (no result: KCC2 mod)
CN(C(=O)COC(=O)CNC(=O)c1sc2ccccc2c1Cl)c1ccccc1	none
CC(C)CN(CC(C)C)C(=O)COn1nnc2ccc(S(=O)(=O)N3CCOCC3)cc21	none (no result: KCNK9 inh, KCC2 mod, hERG rescue, KCNQ1 pot, KCNQ1 block)
COc1ccc(C(c2nnnn2Cc2ccccc2)N2CCN(c3nc4ccccc4s3)CC2)cc1OC (stereo not drawn)	KCNK9 inh -8.7 | KCNK9 inh conf inactive | Kir21 sel inactive | KCNK9 uninduced inactive
CCOc1ccccc1NC(=O)CSc1nc(=O)n(CCN2CCOCC2)c2c1CCCC2	none (no result: KCC2 mod)
C(#Cc1ccccc1)CN1CCCCC1	none
CCN(Cc1ccccc1)C(c1ccc(Cl)cc1)c1nnnn1C(C)(C)C (stereo not drawn)	KCNK9 inh -10.4 | KCNK9 inh conf 59.0% | Kir21 sel inactive | KCNK9 uninduced 54.0%
COc1ccccc1C(=O)Oc1ccc(C(C)C)cc1	none | KCNK9 inh conf inactive | Kir21 sel inactive | KCNK9 uninduced 29.5%
CC(C)(C)c1ccccc1OCCCCCn1ccnc1	none
CCc1ccc(OCC(=O)Nc2ccc3oc(=O)ccc3c2)cc1	none (no result: KCC2 mod)
CC1CCCN(C(=O)N2c3ccccc3Sc3ccccc32)C1 (stereo not drawn)	KCNK9 inh -11 | KCNK9 inh conf 52% | Kir21 sel inactive | KCNK9 uninduced 44%
NC(=O)COC(=O)c1c2c(nc3ccccc13)CCCCC2	none
Cc1cc2c(=O)n(Cc3ccco3)c(SCC(=O)N3CCCc4ccccc43)nc2s1	none | KCNK9 inh conf inactive | Kir21 sel inactive | KCNK9 uninduced inactive
S=C(Nc1ccccc1)N1CCC(Cc2ccccc2)CC1	none (no result: KCC2 mod)
O=C(Nc1c[nH]c(=O)[nH]c1=O)c1ccc2c(c1)C(=O)N(c1cccc([N+](=O)[O-])c1)C2=O	none
Clc1ccc(Cn2nc(-c3ccccc3)nc2-c2ccccc2)cc1	KCNK9 inh -12 | KCNK9 inh conf 58% | Kir21 sel inactive | KCNK9 uninduced 54%
Cc1cccc(N(Cc2ccccc2)C(=O)c2cc(S(=O)(=O)N3CCOCC3)ccc2Cl)c1	none (no result: KCC2 mod) | KCNK9 inh conf inactive | Kir21 sel inactive | KCNK9 uninduced inactive
Cc1nc(N2CCN(Cc3ccc4c(c3)OCO4)CC2)c2oc3ccccc3c2n1	none (no result: KCNK9 inh, KCC2 mod, hERG rescue, KCNQ1 pot, KCNQ1 block)
Cc1nnc(SCC(=O)Nc2cc(Cl)ccc2Cl)n1CC1CCCO1 (stereo not drawn)	none (no result: KCC2 mod)
COc1ccc(-c2n(Cc3ccccc3)c3ccccc3[n+]2Cc2ccccc2)cc1	KCNK9 inh -10.7, KCNQ1 block 8 | KCNK9 inh conf inactive | Kir21 sel 43.0% | KCNK9 uninduced inactive
Fc1ccccc1N1CC(c2ccccc2)C(c2cccs2)=N1 (stereo not drawn)	KCNK9 inh -8.6 | KCNK9 inh conf 34% | Kir21 sel inactive | KCNK9 uninduced 43%
Cc1ccc(C)c(CN2C(=O)C3(OCCCO3)c3ccccc32)c1	none
COc1ccc(C(=O)CSc2nccn2C)c(OC)c1	none (no result: KCC2 mod)

Bioassay records: PubChem, several laboratories
